Compounds with a hit are over-represented: about 12% of the library has one in this group of screens.
Diaphorase act: counter-screen for diaphorase-based assays: diaphorase activators and chemical reducers. Diaphorase/resazurin coupled assay, resorufin fluorescence, 16 min; active compounds read high; 1 = vehicle wells, 0 = NADH-free wells. activation factor at 20 µM. 0.005% of 190,000 active;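 active = diaphorase activity raised at least twofold by the compound at 20 µM; inactive = activation factor below 2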
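System – purified diaphorase enzyme from Clostridium kluyveri · Input – enzyme 0.07 U/mL final · Also added – final NADH 0.114 mM, resazurin 0.1 mM · Measured by – fluorescence of resorufin, 544 nm excitation, 590 nm emission · Timing – 16 min enzyme reaction, ambient temperature · Measure – resorufin increase flagging diaphorase activators or reducers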
Cl transport mod: KCC2 (human) Cl- transport modulation; B-score of Tl+ flux slope (higher = more flux/activation; lower = inhibition) at 10 µM; Q9H2X9; KCC2 cells, thallium flux FluoZin-2 fluorescence; 2.2% of 190,000 active;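 active = thallium flux slope and its plate-corrected score both differing from the plate sample mean at a set confidence after two filtering rounds, in either direction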;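 note: slope of fluorescence scaled to starting intensity during 10 to 20 s after thallium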
Target sequence (Q9H2X9 whole entry, looked up): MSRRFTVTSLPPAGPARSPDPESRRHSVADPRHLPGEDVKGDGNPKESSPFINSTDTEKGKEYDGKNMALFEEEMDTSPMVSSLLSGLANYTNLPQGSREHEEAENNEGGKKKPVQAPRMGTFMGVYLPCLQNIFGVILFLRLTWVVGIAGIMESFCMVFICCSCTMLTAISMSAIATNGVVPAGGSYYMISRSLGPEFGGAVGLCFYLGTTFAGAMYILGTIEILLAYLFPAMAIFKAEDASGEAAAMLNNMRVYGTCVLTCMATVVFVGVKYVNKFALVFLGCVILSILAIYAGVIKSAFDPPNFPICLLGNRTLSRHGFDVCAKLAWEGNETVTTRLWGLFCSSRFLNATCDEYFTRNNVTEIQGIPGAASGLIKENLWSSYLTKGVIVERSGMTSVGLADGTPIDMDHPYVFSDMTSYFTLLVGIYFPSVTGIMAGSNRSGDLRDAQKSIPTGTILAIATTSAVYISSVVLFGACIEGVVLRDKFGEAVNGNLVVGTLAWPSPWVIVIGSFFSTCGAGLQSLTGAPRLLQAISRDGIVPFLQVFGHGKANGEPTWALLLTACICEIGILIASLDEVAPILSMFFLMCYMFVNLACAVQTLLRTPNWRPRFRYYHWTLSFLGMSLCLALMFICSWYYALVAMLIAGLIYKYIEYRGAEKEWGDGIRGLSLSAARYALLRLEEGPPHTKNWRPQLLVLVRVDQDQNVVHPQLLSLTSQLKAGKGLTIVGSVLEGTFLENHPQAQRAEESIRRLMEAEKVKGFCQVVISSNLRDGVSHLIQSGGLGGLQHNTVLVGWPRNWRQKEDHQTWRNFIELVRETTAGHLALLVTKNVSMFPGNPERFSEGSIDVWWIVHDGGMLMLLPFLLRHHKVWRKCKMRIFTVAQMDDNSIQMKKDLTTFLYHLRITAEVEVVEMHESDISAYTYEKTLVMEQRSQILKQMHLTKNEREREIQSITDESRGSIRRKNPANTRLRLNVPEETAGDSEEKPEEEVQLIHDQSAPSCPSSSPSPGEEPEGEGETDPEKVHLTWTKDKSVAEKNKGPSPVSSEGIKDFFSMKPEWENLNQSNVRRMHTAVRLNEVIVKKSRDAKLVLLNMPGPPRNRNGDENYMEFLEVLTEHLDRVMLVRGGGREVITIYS
Diaph inh CS: inhibits diaphorase or chemically oxidizes, flagging diaphorase assay artifacts; inhibition, % at 20 µM; diaphorase resazurin-to-resorufin fluorescence, NADH, 16 min; bacterial (C. kluyveri) enzyme, not human; 0.69% of 190,000 active;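 active = primary screen inhibition at 20 µM above a set limit, cut at about 50% in these data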;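 note: plate controls were DMSO with full reaction for no effect and wells lacking NADH for full effect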
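System: Diaphorase enzyme from Clostridium kluyveri | Amount: Enzyme working solution with 0.14 U/mL diaphorase | Benchmarks: No-NADH positive control and DMSO neutral control | Signal: Fluorescence of resorufin formed from resazurin, Ex 544/Em 590 nm | Schedule: 16-min room-temperature incubation before reading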
Lmaj promast: Leishmania major promastigote growth inhibition | Leishmania major promastigotes, resazurin fluorescence viability | inhibition, % at 10 µM | 9% of 200,000 active; in the data active = inhibition above about 50%;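 note: promastigotes grown with compound for 44 hours at 28 °C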
ROMK primary: modulators of human ROMK potassium channel; Tet-inducible ROMK, thallium flux fluorescence; actives lie on both sides; B-score at 10 µM; 2% of 130,000 active; P48048; AID 1918;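 active = signal ratio slope over the read window, or its plate-corrected B-score, at least 3 SD from the plate mean, either direction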;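 note: B-score of the F/F0 ratio slope over 7 to 12 s after thallium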
WT yeast gro inh: growth inhibition of WT yeast, mitochondrial fusion screen; inhibition, % at 10 µM; mitochondrial fusion phenotypic screen, WT strain; 2.1% of 190,000 active; in the data active = inhibition above about 58%; tested in S. cerevisiae
Numbers without * were called inactive; / = not tested or not shown.

SMILES | Diaphorase act | Cl transport mod | Diaph inh CS | Lmaj promast | ROMK primary | WT yeast gro inh
COc1cc(C)c(Cl)cc1S(=O)(=O)n1cnc(C)c1 | 0.9 | -0.36 | 12 | 89* | -0.081 | 12
CC(=O)Nc1ccc(NC(=O)CC2Nc3cccc4cccc(c34)NC2=O)cc1 (stereo not drawn) | 0.2 | / | 77* | 2 | 0.47 | -16
Cc1ccc(C(=O)N[C@@H](C)CN2C3=NC[C@H](C)N3C[C@H]2Cc2ccc(O)cc2)cc1Br | / | 0.057 | / | / | / | /
CC(C)NC(=O)CSc1nc(N)c(-c2ccccc2)c(=O)[nH]1 | 1.1 | 0.74 | -6 | -1 | -0.7 | -19
COC(=O)c1cc(Cl)nc2ccccc12 | 0.9 | 0.31 | 5 | -5 | -0.98 | 11
Cc1cc(NC(=S)NC(=O)c2ccccc2)ccc1-c1cc2ccccc2oc1=O | 0.8 | 1 | 15 | 35 | -0.23 | -2
Cc1ccc(CN2CCc3c(OCC(=O)Nc4cccc(C)c4C)cccc3C2=O)cc1 | 0.9 | -0.45 | 10 | 97* | 0.14 | 11
CC1(c2ccccc2)CC(C)(C)N2C(=O)C3(C(C#N)=C(N)Oc4cc(O)ccc43)c3cccc1c32 (stereo not drawn) | 0.8 | / | 22 | 12 | -0.28 | 1
Cc1ccc(C)c(NC(=O)C(Sc2ncnc3ccccc23)c2ccccc2)c1 (stereo not drawn) | 0.9 | -0.15 | 8 | 73* | / | -1
COc1ccc(CC2(CO)CCN(Cc3ccc4c(c3)CCO4)CC2)cc1 | 1.1 | -0.11 | -7 | 79* | 0.15 | -8
CN1CCC(=NNC(=O)c2cc(-c3ccc(Cl)cc3)n[nH]2)CC1 | / | 0.77 | / | / | / | /
CCOC(=O)c1cc(-c2ccc(OC)cc2)nn1-c1ccc(C(=O)O)cc1 | 0.8 | 0.47 | 19 | -2 | 0.35 | -6
O=C(C1=C[C@@H](C2CCCCC2)C[C@@H](OCCCCO)O1)N1CCN(Cc2ccc3c(c2)OCO3)CC1 | 0.8 | 0.5 | 24 | 26 | / | 14
COc1ccc(-c2c[n+]3c4n2CCCCC4=C(c2ccccc2)C3)cc1 | 0.8 | -0.87 | 17 | 100* | / | -10
COc1ccccc1C1CC(c2ccccc2)=NN1C(=S)Nc1ccccc1 (stereo not drawn) | 0.9 | -0.035 | 6 | 79* | 1.2 | 14
O=C(NC(CC(=O)N1CCN(c2ccc([N+](=O)[O-])cc2)CC1)c1ccccc1)c1ccccc1Cl (stereo not drawn) | 0.8 | -0.54 | 17 | 83* | -0.45 | -4
NC(=O)c1ccc(NC(=O)COC(=O)c2ccccc2Nc2ccccc2)cc1 | 1.1 | 0.16 | -12 | 2 | 0.83 | -14
CC(=O)Oc1ccc(-c2cccc(C(=O)Oc3ccccc3)c2)cc1 | 0.8 | -3.9 | 16 | 0 | -0.035 | 74*
CCc1cc(C(=O)NNC(=S)Nc2cc(C)ccc2C)cs1 | 1 | 10* | 1 | 7 | / | -13
O=C(OC1CCCCC1)c1ccc(NC(=O)C2CCCCC2)cc1 | 0.8 | -0.29 | 23 | 87* | -0.3 | 26
CN(C(=O)Nc1cccc(C(F)(F)F)c1)C1CCCCC1 | / | -0.81 | / | / | / | /
CCc1cc2cc(C)ccc2nc1SCC(=O)Nc1cc(C)on1 | 1.1 | 0.02 | -5 | 4 | 0.075 | -13
CCOC(=O)C1=C(c2ccccc2)NC(=O)NC1c1cc(Cl)c(O)c(OC)c1 (stereo not drawn) | 0.9 | -1.4 | 14 | 4 | -0.024 | 11
Cc1cccc(C(=O)NC(=S)N2CCc3ccccc3C2)c1 | 0.9 | 125* | 11 | -8 | 9.1* | 52
O=C1NC(c2ccccc2)=C(c2nc3ccccc3s2)C(c2ccc(F)cc2)N1 (stereo not drawn) | 0.9 | -0.059 | 6 | 51* | / | 39
SMILES | Diaphorase act | Cl transport mod | Diaph inh CS | Lmaj promast | ROMK primary | WT yeast gro inh
CCN(CC)CCOC(=O)c1ccc(NC(=O)c2cn(-c3ccccc3)nc2-c2cccs2)cc1 | 1.4 | 1.1 | -45 | 22 | 0.14 | 90*
O=C(CSc1nc(-c2ccncc2)nn1CC(=O)N1CCCCC1)NC1CCCC1 | 0.9 | / | 8 | 0 | -0.85 | -6
CSC1=NSC2=NC(=O)/C(=C\c3cccs3)C(=N)N12 | 0.9 | -0.16 | 11 | 0 | -0.75 | 23
O=C(CSc1c2c(nc3cc(Cl)ccc13)CCCC2)NCCN1CCOCC1 | 0.8 | -0.56 | 24 | 59* | -0.27 | -4
Cc1cc(C)n(C(=O)CCCn2nc(C)c([N+](=O)[O-])c2C)n1 | 1.1 | -0.51 | -11 | 22 | / | -4
COc1cc(NC(=O)c2cccc(Cl)c2)c(OC)cc1NC(=O)CN1CCOCC1 | 0.8 | -0.19 | 23 | 85* | / | -3
